The values below come from ChEMBL document CHEMBL1955823, “Imidazo[1,2-a]pyrazines as novel PI3K inhibitors” (Bioorg Med Chem Lett, 2012).

Test [1] addresses T1, NUAK family SNF1-like kinase 1 (Homo sapiens) (UniProt O60285).
T1 sequence (whole entry): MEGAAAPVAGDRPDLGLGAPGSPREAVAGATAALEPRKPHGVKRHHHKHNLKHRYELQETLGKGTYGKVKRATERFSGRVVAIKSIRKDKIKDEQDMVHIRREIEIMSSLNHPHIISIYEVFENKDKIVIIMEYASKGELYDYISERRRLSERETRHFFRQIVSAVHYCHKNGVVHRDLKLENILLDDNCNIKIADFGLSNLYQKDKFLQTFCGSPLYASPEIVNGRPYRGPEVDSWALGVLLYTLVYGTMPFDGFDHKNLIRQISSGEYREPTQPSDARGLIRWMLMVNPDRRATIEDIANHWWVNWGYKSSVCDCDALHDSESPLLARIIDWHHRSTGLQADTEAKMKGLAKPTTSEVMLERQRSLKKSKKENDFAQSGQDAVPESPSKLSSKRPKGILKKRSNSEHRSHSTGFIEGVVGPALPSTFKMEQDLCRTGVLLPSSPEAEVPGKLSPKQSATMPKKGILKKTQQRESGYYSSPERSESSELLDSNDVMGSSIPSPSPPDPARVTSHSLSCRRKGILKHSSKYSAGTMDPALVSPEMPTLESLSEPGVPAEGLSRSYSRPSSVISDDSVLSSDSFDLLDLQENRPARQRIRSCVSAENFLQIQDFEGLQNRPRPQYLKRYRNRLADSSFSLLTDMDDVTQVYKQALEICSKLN
Kind of test: Inhibition of ARK5 at 5 to 10 uM.

Test [2] concerns the target Insulin receptor (Homo sapiens) (UniProt P06213). The test is described as follows: Inhibition of INS-R at 5 to 10 uM.
The target of test [3] is Mitogen-activated protein kinase 8 (Homo sapiens) (UniProt P45983). Kind of test: Inhibition of JNK1 at 5 to 10 uM.
Test [4] in a line: Inhibition of PDGFR at 5 to 10 uM.
For test [5], the target named is T2, PI3-kinase p110-alpha/p85-alpha (Homo sapiens, UniProt P42336). Kind of test: Inhibition of PI3K p110alpha/p85alpha-mediated AKT1 phosphorylation at Ser473 in human U2OS cells. The test is classed as cell-based. An outline of the steps:
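Endogenous phospho-Akt1 (Ser473) measured in U2OS osteosarcoma cells kept in 0.1% FBS and then serum-stimulated; read-out by cell-based ELISA with femto chemiluminescent substrate.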

Test [6] concerns the target T3, Inhibitor of nuclear factor kappa-B kinase subunit beta (Homo sapiens) (UniProt O14920).
T3 sequence (whole entry): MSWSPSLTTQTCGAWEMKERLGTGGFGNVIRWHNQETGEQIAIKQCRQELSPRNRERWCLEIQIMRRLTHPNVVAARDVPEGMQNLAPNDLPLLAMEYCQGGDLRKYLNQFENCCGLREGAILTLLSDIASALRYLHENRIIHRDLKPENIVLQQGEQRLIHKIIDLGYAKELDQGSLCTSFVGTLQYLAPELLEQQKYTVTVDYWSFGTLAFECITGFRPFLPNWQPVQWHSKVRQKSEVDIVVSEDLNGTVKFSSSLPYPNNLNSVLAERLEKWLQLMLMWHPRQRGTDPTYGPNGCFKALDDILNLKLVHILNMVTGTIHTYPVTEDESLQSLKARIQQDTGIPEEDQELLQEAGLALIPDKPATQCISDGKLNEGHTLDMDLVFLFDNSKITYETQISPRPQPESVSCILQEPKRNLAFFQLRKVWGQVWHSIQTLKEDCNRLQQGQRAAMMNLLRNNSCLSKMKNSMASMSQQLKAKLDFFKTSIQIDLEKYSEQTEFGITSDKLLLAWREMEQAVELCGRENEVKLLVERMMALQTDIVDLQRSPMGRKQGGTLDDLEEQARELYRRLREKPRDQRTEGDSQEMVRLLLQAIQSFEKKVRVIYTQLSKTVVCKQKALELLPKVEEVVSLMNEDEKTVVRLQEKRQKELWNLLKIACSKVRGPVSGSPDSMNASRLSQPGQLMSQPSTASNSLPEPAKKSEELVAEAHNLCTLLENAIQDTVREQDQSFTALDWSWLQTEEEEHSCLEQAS
The test is described as follows: Inhibition of IKK-beta at 5 to 10 uM.

The target of test [7] is Serine/threonine-protein kinase pim-2 (Homo sapiens) (UniProt Q9P1W9). The test is described as follows: Inhibition of PIM2 at 5 to 10 uM.
The test system of test [8] is Serine/threonine-protein kinase B-raf (Homo sapiens), P15056 [V600E]. Kind of test: Inhibition of BRAF V600E mutant at 5 to 10 uM.
For test [9], the target named is Serine/threonine-protein kinase mTOR (Homo sapiens, UniProt P42345). Kind of test: Inhibition of mTOR. The procedure, abridged:
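mTOR (FRAP1) kinase assay using GFP-4E-BP1 substrate and a Tb-labelled anti-phospho-4E-BP1 (Thr46) antibody in a TR-FRET format, under the manufacturer's conditions; averages of two independent experiments run in duplicate.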

Test [10] addresses Mast/stem cell growth factor receptor Kit (Homo sapiens) (UniProt P10721). Kind of test: Inhibition of KIT at 5 to 10 uM.
The target of test [11] is T2, PI3-kinase p110-alpha/p85-alpha. The test is described as follows: Inhibition of human PI3K p110alpha/p85alpha. It counts as protein-complex assay. As to conditions: read-out: Ki(app).
For test [12], the target named is T4, Serine/threonine-protein kinase Sgk1 (Homo sapiens) (UniProt O00141).
T4 sequence (whole entry): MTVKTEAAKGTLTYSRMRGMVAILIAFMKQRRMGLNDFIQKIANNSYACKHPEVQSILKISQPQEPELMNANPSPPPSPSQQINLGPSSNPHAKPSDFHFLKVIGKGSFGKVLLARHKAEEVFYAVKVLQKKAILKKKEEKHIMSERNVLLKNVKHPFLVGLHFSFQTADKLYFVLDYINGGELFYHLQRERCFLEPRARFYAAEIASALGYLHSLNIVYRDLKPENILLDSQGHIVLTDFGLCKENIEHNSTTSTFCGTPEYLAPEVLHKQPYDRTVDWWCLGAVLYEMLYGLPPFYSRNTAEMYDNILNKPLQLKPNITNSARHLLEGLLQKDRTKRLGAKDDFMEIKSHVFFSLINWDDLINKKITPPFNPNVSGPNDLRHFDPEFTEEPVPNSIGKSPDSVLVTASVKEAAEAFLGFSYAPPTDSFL
The test is described as follows: Inhibition of SGK1 at 5 to 10 uM.

Test [13] concerns the target Fibroblast growth factor receptor 1 (Homo sapiens) (UniProt P11362). The test is described as follows: Inhibition of FGF-R1 at 5 to 10 uM.
Test [14] concerns the target RAC-alpha serine/threonine-protein kinase (Homo sapiens) (UniProt P31749). Kind of test: Inhibition of AKT1 at 5 to 10 uM.
Test [15] deals with Hepatocyte growth factor receptor (Homo sapiens) (UniProt P08581). Kind of test: Inhibition of MET at 5 to 10 uM.
The target of test [16] is Casein kinase I isoform alpha (Homo sapiens) (UniProt P48729). The test is described as follows: Inhibition of CK1alpha1 at 5 to 10 uM.
Test [17] addresses Phosphatidylinositol 4,5-bisphosphate 3-kinase catalytic subunit gamma isoform (Homo sapiens, UniProt P48736). The test is described as follows: Inhibition of human PI3K p110gamma. The conditions noted are these: read-out: Ki(app).
For test [18], the target named is Epidermal growth factor receptor (Homo sapiens) (UniProt P00533). The test is described as follows: Inhibition of EGF-R at 5 to 10 uM.

Each structure is given as a SMILES string.

Sequence of Phosphatidylinositol 4,5-bisphosphate 3-kinase catalytic subunit gamma isoform (P48736 whole entry, canonical isoform): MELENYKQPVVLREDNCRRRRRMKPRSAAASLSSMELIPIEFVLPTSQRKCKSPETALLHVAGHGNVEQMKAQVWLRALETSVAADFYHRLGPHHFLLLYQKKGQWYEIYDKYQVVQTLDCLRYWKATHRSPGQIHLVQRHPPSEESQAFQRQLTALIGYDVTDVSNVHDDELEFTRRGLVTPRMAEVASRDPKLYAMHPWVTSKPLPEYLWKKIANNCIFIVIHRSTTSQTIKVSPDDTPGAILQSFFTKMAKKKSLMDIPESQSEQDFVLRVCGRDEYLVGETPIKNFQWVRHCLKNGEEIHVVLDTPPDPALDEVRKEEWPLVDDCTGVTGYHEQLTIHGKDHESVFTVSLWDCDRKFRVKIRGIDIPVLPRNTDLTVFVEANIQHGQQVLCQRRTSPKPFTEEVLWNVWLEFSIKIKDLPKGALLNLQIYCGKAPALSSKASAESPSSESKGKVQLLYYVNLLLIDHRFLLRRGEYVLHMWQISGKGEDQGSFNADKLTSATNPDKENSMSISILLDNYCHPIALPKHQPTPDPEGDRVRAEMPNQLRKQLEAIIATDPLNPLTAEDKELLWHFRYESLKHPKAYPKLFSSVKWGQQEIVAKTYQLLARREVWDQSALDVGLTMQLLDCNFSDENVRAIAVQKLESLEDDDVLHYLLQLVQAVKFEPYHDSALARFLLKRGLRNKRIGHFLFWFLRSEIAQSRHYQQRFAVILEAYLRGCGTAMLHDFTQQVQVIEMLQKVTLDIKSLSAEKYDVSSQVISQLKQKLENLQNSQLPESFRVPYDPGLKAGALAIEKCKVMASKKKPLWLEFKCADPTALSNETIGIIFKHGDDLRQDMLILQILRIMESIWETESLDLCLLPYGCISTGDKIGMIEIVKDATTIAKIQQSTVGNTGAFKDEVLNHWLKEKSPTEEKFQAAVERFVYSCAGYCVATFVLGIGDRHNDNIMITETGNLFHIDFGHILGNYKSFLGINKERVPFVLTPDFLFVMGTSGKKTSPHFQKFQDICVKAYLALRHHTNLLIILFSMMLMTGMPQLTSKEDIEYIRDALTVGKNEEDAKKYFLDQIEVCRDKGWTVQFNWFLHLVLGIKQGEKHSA
Sequence of Serine/threonine-protein kinase B-raf (Homo sapiens), P15056 [V600E] (P15056 whole entry V600E): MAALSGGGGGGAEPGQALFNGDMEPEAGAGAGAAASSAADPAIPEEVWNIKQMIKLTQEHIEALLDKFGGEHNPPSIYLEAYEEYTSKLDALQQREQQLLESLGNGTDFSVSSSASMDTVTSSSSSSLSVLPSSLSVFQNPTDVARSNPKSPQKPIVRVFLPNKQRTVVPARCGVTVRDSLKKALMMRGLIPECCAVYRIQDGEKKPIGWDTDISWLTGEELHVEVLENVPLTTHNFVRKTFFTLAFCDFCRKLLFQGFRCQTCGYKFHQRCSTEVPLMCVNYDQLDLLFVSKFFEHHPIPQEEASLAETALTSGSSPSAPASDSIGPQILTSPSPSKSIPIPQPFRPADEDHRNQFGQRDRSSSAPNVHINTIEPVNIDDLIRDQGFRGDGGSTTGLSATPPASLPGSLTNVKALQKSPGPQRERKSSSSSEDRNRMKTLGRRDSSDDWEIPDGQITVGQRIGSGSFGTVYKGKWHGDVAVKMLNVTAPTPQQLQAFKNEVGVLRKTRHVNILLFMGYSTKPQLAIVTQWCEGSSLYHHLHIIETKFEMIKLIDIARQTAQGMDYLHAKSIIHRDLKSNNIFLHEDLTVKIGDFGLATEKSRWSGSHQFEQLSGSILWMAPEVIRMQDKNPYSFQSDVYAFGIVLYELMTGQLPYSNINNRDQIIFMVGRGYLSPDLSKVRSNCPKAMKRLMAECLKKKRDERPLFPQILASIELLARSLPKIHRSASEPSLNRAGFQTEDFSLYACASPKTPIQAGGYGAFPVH
Sequence of Epidermal growth factor receptor (Homo sapiens) (P00533 whole entry): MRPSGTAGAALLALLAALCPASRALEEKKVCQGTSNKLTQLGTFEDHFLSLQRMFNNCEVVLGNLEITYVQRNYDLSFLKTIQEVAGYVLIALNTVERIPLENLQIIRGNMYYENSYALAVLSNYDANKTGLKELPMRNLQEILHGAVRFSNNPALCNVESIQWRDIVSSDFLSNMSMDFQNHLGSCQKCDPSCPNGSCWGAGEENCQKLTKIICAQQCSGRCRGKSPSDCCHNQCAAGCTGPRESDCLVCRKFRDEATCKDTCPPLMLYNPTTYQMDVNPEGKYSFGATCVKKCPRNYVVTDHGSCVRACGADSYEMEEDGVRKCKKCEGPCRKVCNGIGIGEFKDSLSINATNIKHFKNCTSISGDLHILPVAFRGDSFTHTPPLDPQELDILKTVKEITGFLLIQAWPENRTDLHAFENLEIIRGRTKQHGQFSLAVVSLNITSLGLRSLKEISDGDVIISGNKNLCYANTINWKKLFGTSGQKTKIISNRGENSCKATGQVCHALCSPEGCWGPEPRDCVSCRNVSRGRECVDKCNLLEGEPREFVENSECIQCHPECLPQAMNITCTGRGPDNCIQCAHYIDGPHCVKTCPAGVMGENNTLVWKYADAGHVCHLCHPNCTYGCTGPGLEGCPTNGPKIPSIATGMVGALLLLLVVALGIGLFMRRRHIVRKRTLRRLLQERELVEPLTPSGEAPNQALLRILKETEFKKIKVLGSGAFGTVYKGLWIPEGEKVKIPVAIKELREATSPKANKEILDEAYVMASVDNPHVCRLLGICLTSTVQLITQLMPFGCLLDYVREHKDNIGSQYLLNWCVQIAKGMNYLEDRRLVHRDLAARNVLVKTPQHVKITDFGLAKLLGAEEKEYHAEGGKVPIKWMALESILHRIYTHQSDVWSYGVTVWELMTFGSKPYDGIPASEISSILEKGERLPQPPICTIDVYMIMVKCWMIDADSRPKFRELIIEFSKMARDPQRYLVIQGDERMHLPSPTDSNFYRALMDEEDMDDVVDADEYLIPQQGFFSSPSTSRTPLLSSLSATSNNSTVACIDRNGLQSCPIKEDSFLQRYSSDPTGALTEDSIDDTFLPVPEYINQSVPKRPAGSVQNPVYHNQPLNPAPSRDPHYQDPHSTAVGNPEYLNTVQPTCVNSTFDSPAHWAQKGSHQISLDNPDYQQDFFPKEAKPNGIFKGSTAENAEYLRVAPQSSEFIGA
Sequence of Mast/stem cell growth factor receptor Kit (Homo sapiens) (P10721 whole entry): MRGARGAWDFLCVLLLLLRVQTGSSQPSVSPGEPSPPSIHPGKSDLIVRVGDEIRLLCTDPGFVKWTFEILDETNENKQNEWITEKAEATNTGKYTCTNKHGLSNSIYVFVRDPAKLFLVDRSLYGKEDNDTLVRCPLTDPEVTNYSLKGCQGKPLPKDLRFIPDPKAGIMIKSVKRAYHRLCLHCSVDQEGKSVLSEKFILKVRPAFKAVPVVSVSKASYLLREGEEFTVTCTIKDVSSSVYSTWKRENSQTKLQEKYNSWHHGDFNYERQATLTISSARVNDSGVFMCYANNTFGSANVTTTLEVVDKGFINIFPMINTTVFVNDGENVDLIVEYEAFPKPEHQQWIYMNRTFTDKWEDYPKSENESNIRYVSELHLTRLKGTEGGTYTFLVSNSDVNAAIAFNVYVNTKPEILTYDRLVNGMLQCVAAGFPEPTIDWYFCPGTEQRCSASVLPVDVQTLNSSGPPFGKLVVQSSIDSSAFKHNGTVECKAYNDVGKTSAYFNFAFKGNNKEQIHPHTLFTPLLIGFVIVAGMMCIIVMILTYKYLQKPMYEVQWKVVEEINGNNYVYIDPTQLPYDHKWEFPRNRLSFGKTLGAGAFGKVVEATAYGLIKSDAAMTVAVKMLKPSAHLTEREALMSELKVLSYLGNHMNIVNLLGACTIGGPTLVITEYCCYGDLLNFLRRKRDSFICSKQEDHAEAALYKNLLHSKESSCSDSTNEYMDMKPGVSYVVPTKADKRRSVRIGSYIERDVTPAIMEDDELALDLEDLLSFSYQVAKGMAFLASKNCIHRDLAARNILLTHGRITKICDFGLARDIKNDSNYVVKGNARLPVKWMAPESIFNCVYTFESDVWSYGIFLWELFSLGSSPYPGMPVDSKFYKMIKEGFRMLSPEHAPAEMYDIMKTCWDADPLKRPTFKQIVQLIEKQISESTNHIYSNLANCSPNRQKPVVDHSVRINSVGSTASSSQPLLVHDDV
Sequence of Casein kinase I isoform alpha (Homo sapiens) (P48729 2-337 limits assumed): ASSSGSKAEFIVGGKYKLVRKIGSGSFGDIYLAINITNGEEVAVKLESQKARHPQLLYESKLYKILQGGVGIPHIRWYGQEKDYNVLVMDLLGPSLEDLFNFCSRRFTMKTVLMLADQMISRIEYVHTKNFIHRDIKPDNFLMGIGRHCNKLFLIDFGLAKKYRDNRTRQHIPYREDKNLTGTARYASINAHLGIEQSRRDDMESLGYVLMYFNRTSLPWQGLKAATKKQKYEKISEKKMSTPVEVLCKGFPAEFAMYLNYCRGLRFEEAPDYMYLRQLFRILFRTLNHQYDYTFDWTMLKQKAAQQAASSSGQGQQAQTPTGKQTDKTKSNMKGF
Sequence of Serine/threonine-protein kinase pim-2 (Homo sapiens) (Q9P1W9 whole entry, looked up): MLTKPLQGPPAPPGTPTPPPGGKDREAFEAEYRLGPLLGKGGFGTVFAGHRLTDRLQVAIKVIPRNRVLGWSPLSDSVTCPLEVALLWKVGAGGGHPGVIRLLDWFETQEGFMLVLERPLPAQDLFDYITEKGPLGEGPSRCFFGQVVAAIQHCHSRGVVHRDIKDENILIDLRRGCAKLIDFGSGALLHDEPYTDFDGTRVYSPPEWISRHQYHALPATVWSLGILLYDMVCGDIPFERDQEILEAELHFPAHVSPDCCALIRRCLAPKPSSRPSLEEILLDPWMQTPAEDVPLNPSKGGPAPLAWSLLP

One may read the inhibition as how much of the control response was suppressed. Read a high inhibition as a strong effect. The term EC50 denotes the concentration that produces a half-maximal response. The low end stands for a more potent agent, the high end for a less potent agent. For orientation: IC50 means the midpoint of a concentration-inhibition curve. Read a low IC50 as higher potency. As to `CS(=O)(=O)N1CCN(Cc2nc3c(N4CCOCC4)nc(-c4cccc5[nH]ncc45)cn3c2Br)CC1`, the inhibition in test [1] is less than 50%; in test [2], 50%; in test [3], less than 50%; in test [4], less than 50%; in test [6], less than 50%; in test [7], less than 50%. Moreover, the inhibition in test [8] was less than 50%; in test [10] it was less than 50%; in [12], less than 50%; in test [13], less than 50%; in test [14], 50%; in test [15] it was less than 50%. For the same molecule, the inhibition in [16] and in test [18] was less than 50% in each case. The molecule further showed a concentration giving a half-maximal response (EC50) in test [5] of 208 nM. Besides, the half-maximal inhibitory concentration (IC50) in test [9] was more than 10000 nM. Also, the Ki is 86 nM in test [11] and more than 500 nM in [17].
With `CS(=O)(=O)N1CCN(Cc2cn3c(C#N)c(-c4cccc5[nH]ncc45)nc(N4CCOCC4)c3n2)CC1`, the inhibition was less than 50% in [1]; 50% in test [2]; less than 50% in test [3]; less than 50% in [4]; less than 50% in [6]; less than 50% in [7]. Also, the inhibition in test [8] was less than 50%; in test [10], less than 50%; in [12], less than 50%; in [13], less than 50%; in test [14] it was 50%; in test [15], less than 50%. Moreover, the inhibition in test [16] and in [18] was less than 50% each time. Also, the 50% effective concentration (EC50) in test [5] stood at 203 nM. In addition, the IC50 in test [9] is more than 10000 nM. In addition, the Ki was 410 nM in test [11] and more than 500 nM in test [17].
With `CN(C)CCCNC(=O)c1cn2cc(-c3cccc4[nH]ncc34)nc(N3CCOCC3)c2n1`, the inhibition in test [1] is less than 50%; in test [2] it was 50%; in test [3], less than 50%; in test [4], less than 50%; in test [6] it was less than 50%; in test [7], less than 50%. For the same molecule, the inhibition is less than 50% in [8]; less than 50% in [10]; less than 50% in test [12]; less than 50% in test [13]; 50% in test [14]; less than 50% in test [15]. The inhibition in test [16] and in test [18] was less than 50% throughout. The molecule also showed an EC50 in test [5] of 429 nM. Moreover, the half-inhibitory concentration (IC50) in test [9] is more than 10000 nM. Besides, the Ki in [11] is 44 nM; in test [17], more than 500 nM.
Turning to `CNC(=O)c1cn2cc(-c3cccc4[nH]ncc34)nc(N3CCOCC3)c2n1`, the inhibition was less than 50% in test [1]; 50% in test [2]; less than 50% in test [3]; less than 50% in test [4]; less than 50% in test [6]; less than 50% in [7]. The inhibition in test [8] was less than 50%; in test [10], less than 50%; in [12] it was less than 50%; in test [13] it was less than 50%; in test [14], 50%; in [15], less than 50%. Further, the inhibition in test [16] and in [18] was less than 50% each time. In [5], this molecule had an EC50 of 600 nM. This molecule also registered an IC50 in test [9] of more than 10000 nM. For the same molecule, the Ki in test [11] was 102 nM; in test [17], more than 500 nM.
Take `COCCCNC(=O)c1cn2cc(-c3cccc4[nH]ncc34)nc(N3CCOCC3)c2n1`: the inhibition in test [1] is less than 50%; in [2] it was 50%; in test [3], less than 50%; in test [4], less than 50%; in [6], less than 50%; in test [7], less than 50%. For the same molecule, the inhibition is less than 50% in [8]; less than 50% in [10]; less than 50% in [12]; less than 50% in [13]; 50% in [14]; less than 50% in test [15]. Further, the inhibition in [16] and in test [18] was less than 50% in each case. Further, the concentration giving a half-maximal response (EC50) in test [5] turned out to be 114 nM. Moreover, in [9], the IC50 is more than 10000 nM. The Ki is 60 nM in test [11] and more than 500 nM in test [17].
Consider `CS(=O)(=O)N1CCN(Cc2cn3c(Cl)c(-c4cccc5[nH]ncc45)nc(N4CCOCC4)c3n2)CC1`, for which the inhibition is less than 50% in test [1]; 50% in [2]; less than 50% in test [3]; less than 50% in test [4]; less than 50% in test [6]; less than 50% in test [7]. Also, the inhibition in [8] is less than 50%; in [10], less than 50%; in [12], less than 50%; in test [13], less than 50%; in [14], 50%; in test [15], less than 50%. For the same molecule, the inhibition in test [16] and in [18] was less than 50% in each case. In test [5], this molecule displayed an EC50 of 495 nM. The molecule also returned a concentration for half-maximal inhibition (IC50) in test [9] of more than 10000 nM. Also, the figures for the Ki in test [11] and in test [17] were 210 nM and more than 500 nM, respectively.
`CS(=O)(=O)N1CCN(Cc2cn3cc(-c4cccc5[nH]ncc45)nc(N4CCOCC4)c3n2)CC1`: the inhibition in [1] was less than 50%; in test [2] it was 50%; in test [3] it was less than 50%; in test [4], less than 50%; in [6], less than 50%; in test [7] it was less than 50%. Moreover, the inhibition in test [8], in test [10], in test [12], in test [13], in test [14] and in test [15] was less than 50% each time. Further, the inhibition in [16] and in test [18] was less than 50% throughout. The molecule further displayed an IC50 in test [9] of more than 10000 nM. Moreover, the Ki in test [17] was more than 500 nM.
